Converted amounts (≈) assume the structure as drawn.

The test system of one series is Helicobacter pylori. Briefly: Antibacterial activity against Helicobacter pylori strain. It counts as functional. The method in brief: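 H. pylori ATCC 43504 in Brucella broth (pH 7.0) with 10% FCS, starting at ~10⁶ CFU/mL. Compounds were tested as twofold serial dilutions, 0.5–256 μg/mL, made in DMSO. Cultures were incubated 72 h at 37 °C under 85% N₂/10% CO₂/5% O₂ and read by OD at 560 nm. MIC is the lowest concentration completely inhibiting growth.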

The conditions of series [1]: chromatographic retention.
In the next series the test system is Helicobacter felis. Kind of series: Antibacterial activity against Helicobacter felis strain in vitro.

In turn, `Cc1cnc(CSc2nc3cc(C)ccc3[nH]2)c(C)c1` registered an MBC with Helicobacter pylori of 32 µg/mL (≈ 113 µM). Besides, the “Log Ko” value in series [1] was 0.23.
In the same order, the values of `COc1ccnc(CSc2nc3cc(CO)ccc3[nH]2)c1C` are 128 µg/mL (≈ 406 µM) and -0.66.
The corresponding values for `CC(=O)c1ccc2[nH]c(SCc3ncc(C)cc3C)nc2c1` are 128 µg/mL (≈ 411 µM) and -0.11.
The corresponding values for `C=CCOc1ccnc(CSc2nc3ccccc3[nH]2)c1C` are 1 µg/mL (≈ 3.21 µM) and 0.26.
On to `COc1ccc2[nH]c(SCc3ncc(C)c(OC)c3C)nc2c1` [UFIPRAZOLE], for which the minimum bactericidal concentration (MBC) against Helicobacter pylori turned out to be 32 µg/mL (≈ 97.1 µM). Moreover, the “Log Ko” value in series [1] is given as 0.
In the same order, the values of `COc1ccnc(CSc2nc3ccccc3[nH]2)c1` are 64 µg/mL (≈ 236 µM) and -0.3.
Regarding `c1ccc(CSc2nc3ccccc3[nH]2)nc1`, the minimum bactericidal concentration (MBC) against Helicobacter pylori stood at 128 µg/mL (≈ 530 µM).
In turn, `COc1ccnc(CSc2nc3ccccc3[nH]2)c1C` gave an MBC with Helicobacter pylori of 32 µg/mL (≈ 112 µM). Further, the Log Ko in series [1] is -0.08.
The corresponding values for `COc1c(C)cnc(CSc2nc3cc(C(C)(C)C)ccc3[nH]2)c1C` are 8 µg/mL (≈ 22.5 µM) and 0.86.
In the same order, the values of `COc1ccnc(CSc2nc3cc(F)ccc3[nH]2)c1OC` are 4 µg/mL (≈ 12.5 µM) and 0.44.
Turning to `Cc1ccnc(CSc2nc3ccccc3[nH]2)c1`, the MBC with Helicobacter pylori was found to be 128 µg/mL (≈ 501 µM). Moreover, the Log Ko in series [1] is -0.21.
In the case of `Cc1c(OCC2CC2)ccnc1CSc1nc2ccccc2[nH]1`, the MBC in the series on Helicobacter felis was determined as 0.5 µg/mL (≈ 1.54 µM); against Helicobacter pylori it was 1 µg/mL (≈ 3.07 µM). Moreover, in series [1], the “Log Ko” value stood at 0.46.
For `Cc1cnc(CSc2nc3cc(Cl)ccc3[nH]2)c(C)c1`, in the series with Helicobacter pylori, the MBC came to 8 µg/mL (≈ 26.3 µM). In addition, in series [1], the “Log Ko” value was 0.45.
Molecule `C#CCOc1ccnc(CSc2nc3ccccc3[nH]2)c1C` gave an MBC in the series on Helicobacter pylori of 2 µg/mL (≈ 6.46 µM). Also, the Log Ko in series [1] is -0.01.
In the same order, the values of `Cc1c(OCC(C)C)ccnc1CSc1nc2ccccc2[nH]1` are 1 µg/mL (≈ 3.05 µM) and 0.75.
In turn, `Cc1c(OCc2ccccc2)ccnc1CSc1nc2ccccc2[nH]1` had a minimum bactericidal concentration (MBC) against Helicobacter pylori of 8 µg/mL (≈ 22.1 µM). Besides, in series [1], the “Log Ko” value stood at 0.67.
For the molecule `Cc1c(OCC(F)(F)F)ccnc1CSc1nc2ccccc2[nH]1` [LANSOPRAZOLE SULFIDE], in the series with Helicobacter pylori, the MBC stood at 4 µg/mL (≈ 11.3 µM). The “Log Ko” value in series [1] was 0.28.
The corresponding values for `Clc1ccnc(CSc2nc3ccccc3[nH]2)c1` are 64 µg/mL (≈ 232 µM) and -0.08.
`c1ccc2[nH]c(SCc3cc(OCC4CC4)ccn3)nc2c1`: the MBC in the series with Helicobacter pylori came out at 32 µg/mL (≈ 103 µM). The “Log Ko” value in series [1] came to 0.13.
Molecule `COc1ccc2[nH]c(SCc3cc(SC)ccn3)nc2c1` yielded an MBC against Helicobacter pylori of 256 µg/mL (≈ 806 µM). In addition, the Log Ko in series [1] was -0.16.
In the same order, the values of `COCCOc1ccnc(CSc2nc3ccccc3[nH]2)c1C` are 2 µg/mL (≈ 6.07 µM) and -0.17.
In the case of `CC1(C)S[C@@H]2[C@H](NC(=O)[C@H](N)c3ccc(O)cc3)C(=O)N2[C@H]1C(=O)O` [AMOXICILLIN], the MBC against Helicobacter felis and with Helicobacter pylori was 0.05 µg/mL (≈ 0.137 µM) each time.
Consider `CC(=O)c1ccc2[nH]c(SCc3cc(C(C)(C)C)ccn3)nc2c1`, for which the MBC against Helicobacter pylori was found to be 64 µg/mL (≈ 189 µM). Further, the “Log Ko” value in series [1] is 0.18.
For the molecule `COc1c(C)cnc(CSc2nc3ccccc3[nH]2)c1C`, the minimum bactericidal concentration (MBC) in the series with Helicobacter pylori amounted to 8 µg/mL (≈ 26.7 µM). Moreover, the “Log Ko” value in series [1] is listed as 0.05.
In the same order, the values of `COCCCOc1ccnc(CSc2nc3ccccc3[nH]2)c1C` are 2 µg/mL (≈ 5.82 µM) and 0.07.
In the same order, the values of `CCOc1ccnc(CSc2nc3ccccc3[nH]2)c1C` are 2 µg/mL (≈ 6.68 µM) and 0.19.

In general, MBC refers to the lowest tested concentration that kills the bacteria rather than only halting them. Read a low MBC as greater bactericidal potency.

(Values after ChEMBL document CHEMBL1131226, “Structure-activity relationship of 2-[[(2-pyridyl)methyl]thio]-1H- benzimidazoles as anti Helicobacter pylori agents in vitro and evaluation of their in vivo efficacy” (J Med Chem, 1998).)
